Reference: ChEMBL document CHEMBL1955865, “Synthesis of novel spirooxindole derivatives by one pot multicomponent reaction and their antimicrobial activity” (2012)
In brackets after ≈: the same amount, converted by molar mass. Activity calls are given as the source filed them. The rule behind the calls is not given here.

How the values were obtained:
[1] = Antifungal activity against Malassezia pachydermatis at 1000 ug/disc after 48 hrs by disc diffusion assay; assay type: functional
How it was run: (§1)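 Fungal disc diffusion with inoculum from SDA spores (filamentous) or SDB culture (yeast). Test cultures were swabbed on agar, and discs at 1000 µg/disc were left 30 min at room temperature, with a solvent negative control. Plates were incubated 48 h at 27 °C. Zone of inhibition was measured in mm, and the experiment was repeated twice.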

Candida albicans [2] = experiment: Antifungal activity against Candida albicans MTCC 227 at 1000 ug/disc after 48 hrs by disc diffusion assay; assay type: functional; settings: for zone of inhibition at 1000 µg/disc: MTCC 227, 48 h, read-out: IZ; how it was run: as §1
Botrytis cinerea [3] = experiment: Antifungal activity against Botrytis cinerea at 1000 ug/disc after 48 hrs by disc diffusion assay; assay type: functional; settings: for zone of inhibition at 1000 µg/disc: read-out: IZ; how it was run: as §1
Staphylococcus aureus [4] = experiment: Antibacterial activity against Staphylococcus aureus MTCC 96 at 1000 ug/disc after 24 hrs by disc diffusion assay; assay type: functional; settings: for zone of inhibition at 1000 µg/disc: MTCC 96, 24 h, read-out: IZ
How it was run: (§2)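 Disc diffusion on Mueller Hinton agar. Cultures (about 10^4 CFU/ml) were swabbed on and dried 10 min. Discs loaded at 1000 µg/disc were left 30 min at room temperature for diffusion, with a solvent negative control. Plates were incubated 24 h at 37 °C. Inhibition zones were measured in mm, and the experiment was done twice.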

Staphylococcus aureus [5] = experiment: Antibacterial activity against methicillin-resistant Staphylococcus aureus at 1000 ug/disc after 24 hrs by disc diffusion assay; assay type: functional; settings: for zone of inhibition at 1000 µg/disc: read-out: IZ
How it was run: (§3)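 Disc diffusion on Mueller Hinton agar. Bacteria were grown 24 h at 37 °C in MHB and diluted to about 10^4 CFU/ml, swabbed onto plates and dried 10 min. Discs were loaded at 1000 μg/disc and held 30 min at room temperature for diffusion. Solvent served as negative control. After 24 h at 37 °C, inhibition zones were read in mm; run twice.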

Micrococcus luteus [6] = experiment: Antibacterial activity against Micrococcus luteus at 1000 ug/disc after 24 hrs by disc diffusion assay; assay type: functional; settings: read-out: IZ; how it was run: as §2
Klebsiella aerogenes [7] = experiment: Antibacterial activity against Enterobacter aerogenes MTCC 111 at 1000 ug/disc after 24 hrs by disc diffusion assay; assay type: functional; settings: for zone of inhibition at 1000 µg/disc: MTCC 111, 24 h, read-out: IZ; how it was run: as §2
Proteus vulgaris [8] = experiment: Antibacterial activity against Proteus vulgaris MTCC 1771 at 1000 ug/disc after 24 hrs by disc diffusion assay; assay type: functional; settings: for zone of inhibition at 1000 µg/disc: MTCC 1771, 24 h, read-out: IZ; how it was run: as §2
Klebsiella pneumoniae [9] = experiment: Antibacterial activity against Klebsiella pneumoniae MTCC 109 at 1000 ug/disc after 24 hrs by disc diffusion assay; assay type: functional; settings: for zone of inhibition at 1000 µg/disc: MTCC 109, 24 h, read-out: IZ; how it was run: as §2
Salmonella typhimurium [10] = experiment: Antibacterial activity against Salmonella Typhimurium MTCC 1251 at 1000 ug/disc after 24 hrs by disc diffusion assay; assay type: functional, Salmonella enterica subsp. enterica serovar Typhimurium; settings: Salmonella enterica, MTCC 1251, 24 h; read-out: IZ; how it was run: as §2
[11] = test system: Salmonella enterica subsp. enterica serovar Paratyphi B; experiment: Antibacterial activity against Salmonella paratyphi B at 1000 ug/disc after 24 hrs by disc diffusion assay; assay type: functional; settings: for zone of inhibition at 1000 µg/disc: read-out: IZ; how it was run: as §3
Staphylococcus aureus [12] = experiment: Antibacterial activity against Staphylococcus aureus MTCC 96 after 24 hrs by twofold serial dilution method; assay type: functional; settings: MTCC 96, 24 h
How it was run: (§4)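 Bacteria grown in Mueller Hinton broth for 24 h at 37 °C and diluted to about 10^4 CFU/ml. Compound in 2% DMSO was serially diluted two-fold (1000 to 15.62 µg/ml) in medium in 96-well plates and inoculated. Plates were incubated 24 h at 37 °C. 5 µl of broth was spotted onto MHA, and MIC was taken as the lowest concentration with no visible growth on agar.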

Staphylococcus aureus [13] = experiment: Antibacterial activity against methicillin-resistant Staphylococcus aureus after 24 hrs by twofold serial dilution method; assay type: functional
How it was run: (§5)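 Broth microdilution in MHB following the standard bacterial reference method. Compound was dissolved in DMSO (2%) and serially diluted two-fold from 1000 to 15.62 µg/ml in 96-well plates, with an inoculum of about 10^4 CFU/ml. Streptomycin and ciprofloxacin were positive controls. After 24 h at 37 °C, 5 µl of broth was subcultured on MHA. MIC was the lowest concentration without visible growth on agar.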

Micrococcus luteus [14] = experiment: Antibacterial activity against Micrococcus luteus after 24 hrs by twofold serial dilution method; assay type: functional; how it was run: as §4
Klebsiella aerogenes [15] = experiment: Antibacterial activity against Enterobacter aerogenes MTCC 111 after 24 hrs by twofold serial dilution method; assay type: functional; settings: MTCC 111, 24 h; how it was run: as §4
Proteus vulgaris [16] = experiment: Antibacterial activity against Proteus vulgaris MTCC 1771 after 24 hrs by twofold serial dilution method; assay type: functional; settings: MTCC 1771, 24 h; how it was run: as §4
Klebsiella pneumoniae [17] = experiment: Antibacterial activity against Klebsiella pneumoniae MTCC 109 after 24 hrs by twofold serial dilution method; assay type: functional; settings: MTCC 109, 24 h; how it was run: as §4
Salmonella typhimurium [18] = experiment: Antibacterial activity against Salmonella Typhimurium MTCC 1251 after 24 hrs by two-fold serial dilution method; assay type: functional, Salmonella enterica subsp. enterica serovar Typhimurium; settings: Salmonella enterica, MTCC 1251, 24 h; how it was run: as §4
[19] = test system: Salmonella enterica subsp. enterica serovar Paratyphi B; experiment: Antibacterial activity against Salmonella paratyphi B after 24 hrs by twofold serial dilution method; assay type: functional; how it was run: as §5
[20] = Antifungal activity against Malassezia pachydermatis after 48 to 72 hrs by twofold serial dilution method; assay type: functional
How it was run: (§6)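 Broth two-fold serial dilution, 1000 to 15.62 µg/ml, with compound dissolved in 2% DMSO, in 96-well plates. Filamentous fungal spores came from 10-day SDA slants at 28 °C, and yeast from SDB grown 48 h at 28 °C. Incubation was 48-72 h at 28 °C. MIC was the lowest concentration with no visible fungal growth.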

Candida albicans [21] = experiment: Antifungal activity against Candida albicans MTCC 227 after 48 to 72 hrs by twofold serial dilution method; assay type: functional; how it was run: as §6
Botrytis cinerea [22] = experiment: Antifungal activity against Botrytis cinerea after 48 to 72 hrs by twofold serial dilution method; assay type: functional; how it was run: as §6

SMILES | inhibition zone (IZ) [1] | zone of inhibition at 1000 µg/disc (Staphylococcus aureus [4]) [mm] | zone of inhibition at 1000 µg/disc (Staphylococcus aureus [5]) [mm] | zone of inhibition at 1000 µg/disc (Micrococcus luteus [6]) [mm] | zone of inhibition at 1000 µg/disc (Klebsiella aerogenes [7]) [mm] | zone of inhibition at 1000 µg/disc (Proteus vulgaris [8]) [mm] | zone of inhibition at 1000 µg/disc (Klebsiella pneumoniae [9]) [mm] | zone of inhibition at 1000 µg/disc (Salmonella typhimurium [10]) [mm] | inhibition zone (IZ) [11] | zone of inhibition at 1000 µg/disc (Candida albicans [2]) [mm] | zone of inhibition at 1000 µg/disc (Botrytis cinerea [3]) [mm] | zone of inhibition at 1000 µg/disc [11] [mm] | also measured
O=C1C2=C(C(=O)c3ccccc31)C1(C(=O)Nc3ccc(Cl)cc31)N1CCCC21 (stereo not given) | 9 mm | 12 | 9 | 10 | 9 | 9 | 11 | 10 | inactive |  |  |  | inhibition zone (IZ) (Candida albicans [2]): inactive; inhibition zone (IZ) (Botrytis cinerea [3]): inactive
CCCCN1C(=O)C2(C3=C(CN2C)C(=O)c2ccccc2C3=O)c2ccccc21 (stereo not given) | 11 mm | 17 | 8 | 13 | 10 | 10 | 13 | 15 |  | 10 | 9 | 9 | MIC (Staphylococcus aureus [12]): 62.5 µg/mL (≈ 162 µM); MIC (Staphylococcus aureus [13]): 500 µg/mL (≈ 1290 µM); MIC (Micrococcus luteus [14]): 250 µg/mL (≈ 647 µM); MIC (Klebsiella aerogenes [15]): 500 µg/mL (≈ 1290 µM); MIC (Proteus vulgaris [16]): 500 µg/mL (≈ 1290 µM); MIC (Klebsiella pneumoniae [17]): 250 µg/mL (≈ 647 µM); MIC (Salmonella typhimurium [18]): 125 µg/mL (≈ 323 µM); MIC [19]: 500 µg/mL (≈ 1290 µM); MIC [20]: 250 µg/mL (≈ 647 µM); MIC (Candida albicans [21]): 500 µg/mL (≈ 1290 µM); MIC (Botrytis cinerea [22]): 500 µg/mL (≈ 1290 µM)
CN1C(=O)C2(C3=C(C(=O)c4ccccc4C3=O)C3CCCN32)c2ccccc21 (stereo not given) | 10 mm | 10 | 8 | 9 | 9 | 8 | 9 | 11 | inactive | 10 | 8 |  | 
CN1CC2=C(C(=O)c3ccccc3C2=O)C12C(=O)c1ccccc1C2=O | inactive | 9 |  | 8 | 8 | 8 | 9 | 10 |  |  | 9 | 9 | inhibition zone (IZ) (Candida albicans [2]): inactive; inhibition zone (IZ) (Staphylococcus aureus [5]): inactive
CN1CC2=C(C(=O)c3ccccc3C2=O)C12C(=O)Nc1ccc(Cl)cc12 (stereo not given) | 10 mm | 14 | 11 | 12 | 10 | 10 | 13 | 11 |  | 9 | 8 | 13 | 
Cc1ccc2c(c1)C1(C(=O)N2)C2=C(C(=O)c3ccccc3C2=O)C2CCCN21 (stereo not given) | 9 mm | 10 | 8 | 11 | 9 | 9 | 10 | 11 |  |  | 9 | 8 | inhibition zone (IZ) (Candida albicans [2]): inactive
CN1CC2=C(C(=O)c3ccccc3C2=O)C12C(=O)N(Cc1ccccc1)c1ccccc12 (stereo not given) | 9 mm | 9 | 8 | 9 | 8 | 8 | 10 | 9 |  | 8 | 10 | 8 | 
O=C1C2=C(C(=O)c3ccccc31)C1(C(=O)N(Cc3ccccc3)c3ccccc31)N1CCCC21 (stereo not given) | 9 mm | 10 | 8 | 9 | 8 | 10 | 8 | 9 | inactive | 8 |  |  | inhibition zone (IZ) (Botrytis cinerea [3]): inactive
C=CCN1C(=O)C2(C3=C(CN2C)C(=O)c2ccccc2C3=O)c2ccccc21 (stereo not given) | 9 mm | 11 | 9 | 10 | 9 | 8 | 9 | 11 | inactive | 9 | 8 |  | 
OC(Cn1cncn1)(Cn1cncn1)c1ccc(F)cc1F [FLUCONAZOLE] |  |  |  |  |  |  |  |  |  |  |  |  | MIC [20]: 12.5 µg/mL (≈ 40.8 µM); MIC (Candida albicans [21]): > 100 µg/mL; MIC (Botrytis cinerea [22]): inactive
C=CCN1C(=O)C2(C3=C(C(=O)c4ccccc4C3=O)C3CCCN32)c2ccccc21 (stereo not given) | inactive | 8 |  | 9 |  |  |  | 9 | inactive |  |  |  | inhibition zone (IZ) (Candida albicans [2]): inactive; inhibition zone (IZ) (Botrytis cinerea [3]): inactive; inhibition zone (IZ) (Staphylococcus aureus [5]): inactive; inhibition zone (IZ) (Klebsiella aerogenes [7]): inactive; inhibition zone (IZ) (Proteus vulgaris [8]): inactive; inhibition zone (IZ) (Klebsiella pneumoniae [9]): inactive
O=C(O)c1cn(C2CC2)c2cc(N3CCNCC3)c(F)cc2c1=O [CIPROFLOXACIN] |  |  |  |  |  |  |  |  |  |  |  |  | MIC (Staphylococcus aureus [12]): < 0.78 µg/mL; MIC (Staphylococcus aureus [13]): > 100 µg/mL; MIC (Micrococcus luteus [14]): > 100 µg/mL; MIC (Klebsiella aerogenes [15]): < 0.78 µg/mL; MIC (Proteus vulgaris [16]): < 0.78 µg/mL; MIC (Klebsiella pneumoniae [17]): < 0.78 µg/mL; MIC (Salmonella typhimurium [18]): > 100 µg/mL; MIC [19]: 6.25 µg/mL (≈ 18.9 µM)
CN1CC2=C(C(=O)c3ccccc3C2=O)C12C(=O)c1cccc3cccc2c13 (stereo not given) | 8 mm | 9 |  | 8 |  | 8 | 9 | 10 | inactive | 8 | 9 |  | inhibition zone (IZ) (Staphylococcus aureus [5]): inactive; inhibition zone (IZ) (Klebsiella aerogenes [7]): inactive
CC(=O)N1CCN(c2ccc(OCC3COC(Cn4ccnc4)(c4ccc(Cl)cc4Cl)O3)cc2)CC1 (stereo not given) [KETOCONAZOLE] | 28 mm |  |  |  |  |  |  |  |  | 22 |  |  | inhibition zone (IZ) (Botrytis cinerea [3]): inactive; MIC [20]: 15 µg/mL (≈ 28.2 µM); MIC (Candida albicans [21]): 25 µg/mL (≈ 47 µM); MIC (Botrytis cinerea [22]): 25 µg/mL (≈ 47 µM)
C#CCN1C(=O)C2(C3=C(C(=O)c4ccccc4C3=O)C3CCCN32)c2ccccc21 (stereo not given) | inactive |  |  | 9 |  | 8 |  | 9 |  | 8 | 9 | 8 | inhibition zone (IZ) (Staphylococcus aureus [4]): inactive; inhibition zone (IZ) (Staphylococcus aureus [5]): inactive; inhibition zone (IZ) (Klebsiella aerogenes [7]): inactive; inhibition zone (IZ) (Klebsiella pneumoniae [9]): inactive
